In ChEMBL document CHEMBL4190216, “Asymmetric 1,5-diarylpenta-1,4-dien-3-ones: Antiproliferative activity in prostate epithelial cell models and pharmacokinetic studies” (Eur J Med Chem, 2017):

Assays:
[1] = Tmax in Sprague-Dawley rat at 10 mg/kg administered via oral gavage by HPLC-MS/MS analysis; format: ADME, organism-based; details: in vivo
[2] = Plasma concentration in Sprague-Dawley rat at 10 mg/kg administered via oral gavage measured at 6 hrs by HPLC-MS/MS analysis; format: ADME, organism-based
[3] = Drug metabolism in human liver microsomes assessed as (1Z,4E)-5-(1-ethyl-1H-benzo[d]imidazol-2-yl)-1-hydroxy-1-(2-methyl-4-(trifluoromethyl)thiazol-5-yl)penta-1,4-dien-3-one formation at 10 mM after 60 mins by UHPLC analysis; format: ADME, microsome
How it was run: (§1)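 Pooled human liver microsomes in potassium phosphate buffer (pH 7.4) with NADPH solutions A and B were preincubated for 5 min at 37 °C. Compound was then added from a 10 mM stock (3 μL into 300 μL total) and incubated 60 min at 37 °C. Reactions were quenched with an equal volume of methanol and centrifuged (10,000 × g, 4 min, 4 °C). Supernatant went to UHPLC–high-resolution MS for metabolite identification.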

LNCaP [4] = test: Antiproliferative activity against human LNCAP cells assessed as decrease in cell viability after 3 days by WST assay; format: functional, cell-based; details: 72 h
How it was run: (§2)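 Cells were seeded at 3,200 per well. PC-3 and LNCaP were grown in RPMI-1640 and DU-145 in EMEM, each with 10% FBS and 1% penicillin/streptomycin, at 37 °C and 5% CO2. Cells were exposed for 3 days to at least five concentrations, with DMSO as vehicle control. WST-1 reagent was then added for 3 h at 37 °C and absorbance read at 430 nm. IC50 came from linear inhibition, averaged over triplicates.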

[5] = Plasma concentration in Sprague-Dawley rat at 10 mg/kg administered via oral gavage measured at 3 hrs by HPLC-MS/MS analysis; format: ADME, organism-based
PWR-1E [6] = test: Antiproliferative activity against human PWR-1E cells expressing androgen receptor and PSA assessed as decrease in cell viability after 3 days by WST assay; format: functional, cell-based; details: 72 h
How it was run: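 Non-malignant prostate epithelial PWR-1E (adenovirus 12/SV40-immortalized) was seeded at 5,000 per well. Cells were exposed for 3 days at 37 °C in a CO2 incubator to at least five concentrations, with DMSO as vehicle control. WST-1 reagent was then added for 3 h at 37 °C and absorbance read at 430 nm. IC50 came from linear inhibition, as the mean of triplicate determinations.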

[7] = Plasma concentration in Sprague-Dawley rat at 10 mg/kg administered via oral gavage measured after 1 day by HPLC-MS/MS analysis; format: ADME, organism-based
[8] = Plasma concentration in Sprague-Dawley rat at 10 mg/kg administered via oral gavage measured at 1 hr by HPLC-MS/MS analysis; format: ADME, organism-based
Rattus norvegicus [9] = test: Acute toxicity in Sprague-Dawley rat at 10 mg/kg administered via oral gavage; format: organism-based; details: in vivo
How it was run: (§3)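 Male Sprague-Dawley rats (250–300 g, n = 4) each received a single 10 mg/kg oral gavage dose. The vehicle was 5% DMSO, 40% polyethylene glycol 400 and 55% saline. Blood was drawn from the lateral tail vein at 1, 3, 6 and 24 h for plasma drug levels. Toxicity was scored as observed deaths after dosing.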

[10] = Retention time of the compound; format: physicochemical
CWR22R = test: Antiproliferative activity against human 22Rv1 cells expressing androgen receptor splice variants assessed as decrease in cell viability after 5 days by trypan blue exclusion assay; format: functional, cell-based; details: 22Rv1, 120 h
[11] = Antiproliferative activity against human LNCaP95 cells expressing androgen receptor splice variants assessed as decrease in cell viability after 5 days by trypan blue exclusion assay; format: functional, cell-based; details: LNCaP-95, 120 h
PC-3 [12] = test: Antiproliferative activity against human PC3 cells assessed as decrease in cell viability after 3 days by WST assay; format: functional, cell-based; details: PC-3, 72 h; how it was run: as §2
DU-145 [13] = test: Antiproliferative activity against human DU145 cells assessed as decrease in cell viability after 3 days by WST assay; format: functional, cell-based; details: DU-145, 72 h; how it was run: as §2
PC-3 [14] = test: Potency index, ratio of curcumin IC50 to test compound IC50 for human PC3 cells; format: functional
[15] = Drug metabolism in human liver microsomes assessed as (1Z,4E)-1-(1-ethyl-1H-benzo[d]imidazol-2-yl)-1-hydroxy-5-(2-methyl-4-(trifluoromethyl)thiazol-5-yl)penta-1,4-dien-3-one formation at 10 mM after 60 mins by UHPLC analysis; format: ADME, microsome; how it was run: as §1
[16] = Cmax in Sprague-Dawley rat at 10 mg/kg administered via oral gavage by HPLC-MS/MS analysis; format: ADME, organism-based; design: dose 10 mg/kg, route oral; details: in vivo
DU-145 [17] = test: Potency index, ratio of curcumin IC50 to test compound IC50 for human DU145 cells; format: functional
[18] = AUC in Sprague-Dawley rat at 10 mg/kg administered via oral gavage by HPLC-MS/MS analysis; format: ADME, organism-based; details: in vivo
LNCaP [19] = test: Potency index, ratio of curcumin IC50 to test compound IC50 for human LNCAP cells; format: functional
VCaP = test: Antiproliferative activity against human VCaP cells expressing androgen receptor splice variants assessed as decrease in cell viability after 5 days by trypan blue exclusion assay; format: functional, cell-based; details: 120 h
PWR-1E [20] = test: Potency index, ratio of curcumin IC50 to test compound IC50 for human PWR-1E cells expressing androgen receptor and PSA; format: functional
Rattus norvegicus [21] = test: Acute toxicity in Sprague-Dawley rat assessed as mortality at 10 mg/kg administered via oral gavage after 72 hrs; format: organism-based; details: in vivo; how it was run: as §3
PC-3 [22] = test: Cell cycle arrest in human PC3 cells assessed as accumulation at G0/G1 phase at 4 uM after 16 hrs by propidium iodide staining-based flow cytometric method (reference value: 51 to 52%); format: functional
PC-3 [23] = test: Induction of apoptosis in human PC3 cells assessed as late apoptotic/necrotic cells at 6 uM after 16 hrs by F2N12S/CYTOX AADvanced double staining-based flow cytometric method (reference value: 3%); format: functional
PC-3 [24] = test: Induction of apoptosis in human PC3 cells assessed as late apoptotic/necrotic cells at 4 uM after 16 hrs by F2N12S/CYTOX AADvanced double staining-based flow cytometric method (reference value: 3%); format: functional
PC-3 [25] = test: Induction of apoptosis in human PC3 cells assessed as early apoptotic cells at 2 uM after 16 hrs by F2N12S/CYTOX AADvanced double staining-based flow cytometric method (reference value: 2%); format: functional
Rattus norvegicus [26] = test: Acute toxicity in Sprague-Dawley rat assessed as mortality at 10 mg/kg administered via oral gavage after 48 hrs; format: organism-based; details: in vivo; how it was run: as §3
PC-3 [27] = test: Induction of apoptosis in human PC3 cells assessed as late apoptotic/necrotic cells at 15 uM after 16 hrs by F2N12S/CYTOX AADvanced double staining-based flow cytometric method (reference value: 3%); format: functional
PC-3 [28] = test: Cell cycle arrest in human PC3 cells assessed as accumulation at G2 phase at 4 uM after 24 hrs by propidium iodide staining-based flow cytometric method (reference value: 24%); format: functional
PC-3 [29] = test: Induction of apoptosis in human PC3 cells assessed as early apoptotic cells at 15 uM after 16 hrs by F2N12S/CYTOX AADvanced double staining-based flow cytometric method (reference value: 2%); format: functional
PC-3 [30] = test: Induction of apoptosis in human PC3 cells assessed as late apoptotic/necrotic cells at 2 uM after 16 hrs by F2N12S/CYTOX AADvanced double staining-based flow cytometric method (reference value: 3%); format: functional
PC-3 [31] = test: Induction of apoptosis in human PC3 cells assessed as viable cells at 2 uM after 16 hrs by F2N12S/CYTOX AADvanced double staining-based flow cytometric method (reference value: 95%); format: functional; details: PC-3, 16 h, read-out: Activity
PC-3 [32] = test: Induction of apoptosis in human PC3 cells assessed as viable cells at 8 uM after 16 hrs by F2N12S/CYTOX AADvanced double staining-based flow cytometric method (reference value: 95%); format: functional; details: PC-3, 16 h, read-out: Activity
PC-3 [33] = test: Induction of apoptosis in human PC3 cells assessed as viable cells at 6 uM after 16 hrs by F2N12S/CYTOX AADvanced double staining-based flow cytometric method (reference value: 95%); format: functional; details: PC-3, 16 h, read-out: Activity
PC-3 [34] = test: Induction of apoptosis in human PC3 cells assessed as late apoptotic/necrotic cells at 8 uM after 16 hrs by F2N12S/CYTOX AADvanced double staining-based flow cytometric method (reference value: 3%); format: functional
PC-3 [35] = test: Induction of apoptosis in human PC3 cells assessed as viable cells at 15 uM after 16 hrs by F2N12S/CYTOX AADvanced double staining-based flow cytometric method (reference value: 95%); format: functional; details: PC-3, 16 h, read-out: Activity
PC-3 [36] = test: Induction of apoptosis in human PC3 cells assessed as early apoptotic cells at 6 uM after 16 hrs by F2N12S/CYTOX AADvanced double staining-based flow cytometric method (reference value: 2%); format: functional
PC-3 [37] = test: Induction of apoptosis in human PC3 cells assessed as late apoptotic/necrotic cells at 10 uM after 16 hrs by F2N12S/CYTOX AADvanced double staining-based flow cytometric method (reference value: 3%); format: functional
PC-3 [38] = test: Induction of apoptosis in human PC3 cells assessed as early apoptotic cells at 10 uM after 16 hrs by F2N12S/CYTOX AADvanced double staining-based flow cytometric method (reference value: 2%); format: functional
PC-3 [39] = test: Induction of apoptosis in human PC3 cells assessed as early apoptotic cells at 8 uM after 16 hrs by F2N12S/CYTOX AADvanced double staining-based flow cytometric method (reference value: 2%); format: functional
PC-3 [40] = test: Induction of apoptosis in human PC3 cells assessed as viable cells at 4 uM after 16 hrs by F2N12S/CYTOX AADvanced double staining-based flow cytometric method (reference value: 95%); format: functional; details: PC-3, 16 h, read-out: Activity
PC-3 [41] = test: Induction of apoptosis in human PC3 cells assessed as viable cells at 10 uM after 16 hrs by F2N12S/CYTOX AADvanced double staining-based flow cytometric method (reference value: 95%); format: functional; details: PC-3, 16 h, read-out: Activity
PC-3 [42] = test: Cell cycle arrest in human PC3 cells assessed as accumulation at G0/G1 phase at 4 uM after 24 hrs by propidium iodide staining-based flow cytometric method (reference value: 59 to 62%); format: functional

CCn1c(/C=C/C(=O)/C=C/c2sc(C)nc2C(F)(F)F)nc2ccccc21
Tmax [1]: 6 h
concentration at 6 h [2]: 1230 ng/mL
Drug metabolism [3]: Metabolite_Detected
IC50 (LNCaP [4]): 250 nM
concentration at 3 h [5]: 982 ng/mL
IC50 (PWR-1E [6]): 80 nM
concentration at 24 h [7]: 314 ng/mL
concentration at 1 h [8]: 112 ng/mL
Activity (Rattus norvegicus [9]): Non-Toxic
Retention_time [10]: 5.05 min
IC50 (CWR22R): 220 nM
IC50 [11]: 380 nM
IC50 (PC-3 [12]): 230 nM
IC50 (DU-145 [13]): 500 nM
Ratio IC50 (PC-3 [14]): 110
Drug metabolism [15]: Metabolite_Detected
Cmax [16]: 3.25 µM
Ratio IC50 (DU-145 [17]): 53
AUC [18]: 18300 ng·h/mL
Ratio IC50 (LNCaP [19]): 54
IC50 (VCaP): 1410 nM

CC(C)n1c(/C=C/C(=O)/C=C/c2ccccn2)nc2ccccc21
Tmax [1]: 3 h
concentration at 6 h [2]: 456 ng/mL
Ratio IC50 (PWR-1E [20]): 885
IC50 (LNCaP [4]): 30 nM
concentration at 3 h [5]: 4260 ng/mL
IC50 (PWR-1E [6]): 10 nM
concentration at 24 h [7]: 103 ng/mL
concentration at 1 h [8]: 823 ng/mL
IC50 (CWR22R): 450 nM
IC50 [11]: 260 nM
IC50 (PC-3 [12]): 40 nM
IC50 (DU-145 [13]): 120 nM
Ratio IC50 (PC-3 [14]): 636
Cmax [16]: 13.5 µM
Ratio IC50 (DU-145 [17]): 219
AUC [18]: 17600 ng·h/mL
IC50 (VCaP): 640 nM
Activity (Rattus norvegicus [21]): Toxic

CCCn1ccnc1/C=C/C(=O)/C=C/c1nc2ccccc2n1CCC
Tmax [1]: 6 h
Activity (PC-3 [22]): 78%
Activity (PC-3 [23]): 35%
Activity (PC-3 [24]): 23%
Activity (PC-3 [25]): 3%
Activity (Rattus norvegicus [26]): Toxic
concentration at 6 h [2]: 281 ng/mL
Activity (PC-3 [27]): 47%
Activity (PC-3 [28]): 14%
Ratio IC50 (PWR-1E [20]): 443
IC50 (LNCaP [4]): 220 nM
concentration at 3 h [5]: 196 ng/mL
IC50 (PWR-1E [6]): 20 nM
Activity (PC-3 [29]): 52%
Activity (PC-3 [30]): 4%
viability at 2 µM (PC-3 [31]): 93%
viability at 8 µM (PC-3 [32]): 13%
viability at 6 µM (PC-3 [33]): 22%
concentration at 24 h [7]: 86 ng/mL
concentration at 1 h [8]: 114 ng/mL
Activity (PC-3 [34]): 42%
viability at 15 µM (PC-3 [35]): 1%
Activity (PC-3 [36]): 43%
Activity (PC-3 [37]): 43%
Activity (PC-3 [38]): 49%
IC50 (CWR22R): 220 nM
Activity (PC-3 [39]): 45%
IC50 [11]: 350 nM
IC50 (PC-3 [12]): 100 nM
IC50 (DU-145 [13]): 220 nM
Ratio IC50 (PC-3 [14]): 254
viability at 4 µM (PC-3 [40]): 55%
Cmax [16]: 281 ng/mL
viability at 10 µM (PC-3 [41]): 8%
Activity (PC-3 [42]): 76%
Ratio IC50 (DU-145 [17]): 119
AUC [18]: 4390 ng·h/mL
Ratio IC50 (LNCaP [19]): 62
IC50 (VCaP): 1120 nM
